Our source for the Ratio and Activity values is ChEMBL document CHEMBL4373656, “A MedChem toolbox for cereblon-directed PROTACs” (Medchemcomm, 2019).

In assay [1] the target is T1, Cereblon/Ikaros (Homo sapiens) (UniProt Q96SW2+Q13422). The experiment in a line: Protac activity at CRBN/ IKZF1 in human MM1S cells assessed as IKZF1 degradation by measuring IKZF1/tubulin ratio at 0.1 uM after 16 hrs by Western blot analysis relative to tubulin. The class given is cell-based. On the set-up: unit not given here. Put shortly:
(§1)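 MM1S multiple myeloma cells were exposed to each compound for 16 h at the indicated concentrations, including 100 nM and 1 μM. Lysates were analysed by western blot for CRBN and for the neo-substrate IKZF1.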

Assay [2] deals with T1, Cereblon/Ikaros (Homo sapiens). Description: Protac activity at CRBN/ IKZF1 in human MM1S cells assessed as CRBN degradation at 100 nM to 1 uM after 16 hrs by Western blot analysis. The class given is cell-based. Summed up:
as §1

For assay [3] the target is unchanged. Description: Protac activity at CRBN/ IKZF1 in human MM1S cells assessed as Bax protein expression at 0.1 to 10 uM after 16 hrs by Western blot analysis relative to tubulin. In kind it is cell-based.
Assay [4] has the same target. The experiment in a line: Protac activity at CRBN/ IKZF1 in human MM1S cells assessed as reduction in IKZF1 degradation at 0.001 to 0.01 uM after 16 hrs by Western blot analysis. In kind it is cell-based.
The test system of assay [5] is MM1.S. Description: Antiproliferative activity against human MM1S cells at 1 nM to 10 uM after 4 hrs by CellTiter-Glo assay. The class given is functional, cell-based.

Active and inactive are the calls of the source. No cut-off for these calls is given here. *1 amine or outer side, *2 acyl side, *3 side chain or, on linkers, in order; H or OH if unused. Where a SMILES comes first, the peptide text is derived from it. The star is where a group is joined. X1 = O=C1CCC(N2C(=O)c3cccc(NCCCOCCCCOCCCN*)c3C2=O)C(=O)N1; Suc = O=C(CCC(=O)[*:2])[*:1]

As to `O=C(CC12CC3CC(CC(C3)C1)C2)NCCOCCOCCOCCNc1cccc2c1C(=O)N(C1CCC(=O)NC1=O)C2=O` (stereo not given), the Ratio in assay [1] worked out at 16. Moreover, the result in assay [2] was inactive. For `O=C(CC12CC3CC(CC(C3)C1)C2)NCCCOCCOCCCNc1cccc2c1C(=O)N(C1CCC(=O)NC1=O)C2=O` (stereo not given), in assay [1], the Ratio stood at 15. Also, the result in assay [2] was inactive. Consider `CSCC[C@H](NC(=O)[C@@H]1CCCN1C(=O)[C@@H](NC(=O)CCC(=O)NCCCOCCCCOCCCNc1cccc2c1C(=O)N(C1CCC(=O)NC1=O)C2=O)C(C)C)C(=O)N[C@@H](CC(C)C)C(=O)N[C@@H](CCCCN)C(=O)O` (stereo not given in full) ({X1-Suc}-VPMLK-OH), for which the result in assay [3] was inactive. In the case of `O=C1CCC(N2C(=O)c3cccc(NCCOCCOCCNc4cccc5c4C(=O)N(C4CCC(=O)NC4=O)C5=O)c3C2=O)C(=O)N1` (stereo not given), the Ratio in assay [1] is 79. Consider `O=C(CC12CC3CC(CC(C3)C1)C2)NCCCOCCCCOCCCNc1cccc2c1C(=O)N(C1CCC(=O)NC1=O)C2=O` (stereo not given), for which the Ratio in assay [1] was found to be 30. The outcome in assay [2] was inactive. For `O=C(CC12CC3CC(CC(C3)C1)C2)NCCOCCOCCNc1cccc2c1C(=O)N(C1CCC(=O)NC1=O)C2=O` (stereo not given), the result in assay [4] and in assay [5] was Active. The Ratio in assay [1] worked out at 7.1. Further, the result in assay [2] was inactive.

Take `O=C(CC12CC3CC(CC(C3)C1)C2)NCCCOCCOCCOCCCNc1cccc2c1C(=O)N(C1CCC(=O)NC1=O)C2=O` (stereo not given): the Ratio in assay [1] came to 24. In addition, the result in assay [2] was inactive. As for `Cc1ncsc1-c1ccc(CNC(=O)[C@@H]2C[C@@H](O)CN2C(=O)[C@@H](NC(=O)CCCCOCCCCCOCCCCCCNc2cccc3c2C(=O)N(C2CCC(=O)NC2=O)C3=O)C(C)(C)C)cc1` (stereo not given in full), the Ratio in assay [1] is 99.
